For 62 molecules, GI50 results are on record in ChEMBL document CHEMBL1240409, “Design, synthesis and evaluation of (E)-alpha-benzylthio chalcones as novel inhibitors of BCR-ABL kinase” (Bioorg Med Chem, 2010).

Test [1] deals with K562. Kind of test: Growth inhibition of human K562 cells expressing p210Bcr/Abl after 96 hrs by trypan blue exclusion assay. In kind it is functional, cell-based. As to conditions: K562, 96 h. The gist of the method:
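K562 cells were kept in RPMI with 10% FBS and penicillin–streptomycin at 37 °C under 5% CO2. Cells were seeded at 1 × 10^5 cells/mL with a range of compound concentrations, using DMSO as the negative control. After 96 h, viability was counted by Trypan blue exclusion and expressed as percent of DMSO control to derive GI50.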

In test [2] the test system is DU-145. As to the kind of experiment: Growth inhibition of human DU145 cells after 96 hrs by trypan blue exclusion assay. In kind it is functional. The following applies: DU-145, 96 h.

For the molecule `CCOc1ccc(/C=C(\C(=O)c2ccc(Br)cc2)S(=O)(=O)c2ccc(Br)cc2)cc1OC`, the GI50 in test [1] and in test [2] was 1 µM each time. Consider `O=C(/C(=C/c1ccc(Cl)cc1)Cc1ccc(Cl)c(Cl)c1)c1ccc(Cl)cc1Cl`, for which the GI50 in test [1] and in test [2] was 1 µM each time. `COc1cc(OC)c(/C=C(\C(=O)c2ccc(Cl)cc2)S(=O)(=O)c2ccc(C)cc2)c(OC)c1`: the GI50 stood at 10 µM in test [1] and 25 µM in test [2].

For the molecule `O=C(/C(=C\c1cc(Cl)cc(Cl)c1Cl)Sc1ccccc1Br)c1ccc(Cl)cc1`, the GI50 in test [1] was 50 µM; in test [2], 25 µM. With `COc1ccccc1/C=C(\C(=O)c1ccc(Cl)cc1)S(=O)(=O)c1ccc(C)cc1`, the GI50 in test [1] and in test [2] was 1 µM in each case. Regarding `COc1cc(OC)c(/C=C(/SCc2ccc(F)cc2)C(=O)c2ccc(Cl)cc2)c(OC)c1`, the GI50 in test [1] and in test [2] was 10 µM in each case. Consider `CCOc1ccc(/C=C(\C(=O)c2ccc(Br)cc2)S(=O)(=O)c2ccc(Br)cc2)c(OCC)c1`, for which the GI50 in test [1] was found to be 1 µM; in test [2], 10 µM. As for `COc1ccccc1/C=C(\C(=O)c1ccc(Cl)cc1)S(=O)(=O)c1ccc(Br)cc1`, the 50% growth inhibitory concentration (GI50) in test [1] and in test [2] was 10 µM each time.

For the molecule `COc1ccc(C=C(C(=O)c2ccc(OC)cc2)S(=O)(=O)Cc2ccc([N+](=O)[O-])cc2)cc1`, the GI50 in test [1] came to 10 µM; in test [2] it was 25 µM. Consider `COc1ccc(C(=O)/C(=C\c2ccc(OC)c(O)c2)Sc2ccc(F)cc2)cc1`, for which the GI50 in test [1] and in test [2] was 1 µM in each case. `Cc1ccc(CS(=O)(=O)/C(=C/c2ccc(N(C)C)cc2)C(=O)c2ccc(Cl)cc2)cc1`: the GI50 in test [1] and in test [2] was 50 µM throughout.

As for `Cc1ccc(/C=C(/Sc2ccc(F)cc2)C(=O)c2ccc(Cl)cc2)s1`, the GI50 in test [1] and in test [2] was 25 µM each time. Take `Cc1ccc(S(=O)(=O)/C(=C/c2ccc(O)c([N+](=O)[O-])c2)C(=O)c2ccc(Cl)cc2)cc1`: the GI50 in test [1] and in test [2] was 25 µM throughout.

As to `O=C(/C(=C\c1ccccc1F)S(=O)(=O)c1ccc(Br)cc1)c1ccc(Cl)cc1`, the GI50 in test [1] and in test [2] was 25 µM in each case. On to `Cc1ccc(CS/C(=C/c2ccc(F)cc2C(F)(F)F)C(=O)c2ccc(Cl)cc2)cc1`, for which the GI50 in test [1] and in test [2] was 50 µM each time. With `COc1cc(OC)c(/C=C(/Sc2ccc(C)cc2)C(=O)c2ccc(Cl)cc2)c(OC)c1`, the 50% growth inhibitory concentration (GI50) is 25 µM in test [1] and more than 100 µM in test [2]. Regarding `O=C(/C(=C\c1ccc(Br)cc1)Sc1ccc(Br)cc1)c1ccc(Cl)cc1`, the GI50 in test [1] and in test [2] was 1 µM each time. For `COc1ccc(/C=C(/Sc2ccc(C)cc2)C(=O)c2ccc(Cl)cc2)cc1`, the GI50 in test [1] and in test [2] was 1 µM throughout. With `Cc1ccc(CS(=O)(=O)/C(=C/c2c(O)cc(O)cc2O)C(=O)c2ccc(Cl)cc2)cc1`, the GI50 in test [1] and in test [2] was more than 100 µM in each case. Turning to `COc1ccc(C(=O)C(=Cc2ccc(Br)cc2)S(=O)(=O)Cc2ccc(Br)cc2)cc1`, the GI50 in test [1] and in test [2] was 1 µM throughout. With `CN(C)c1ccc(/C=C(\C(=O)c2ccc(C(=O)O)cc2)S(=O)(=O)Cc2ccc(Cl)cc2)cc1`, the GI50 in test [1] and in test [2] was more than 100 µM each time.

As for `COc1cc(OC)c(C=C(C(=O)c2ccc(Cl)cc2)S(=O)(=O)Cc2ccccc2Cl)c(OC)c1`, the GI50 in test [1] is 25 µM; in test [2], more than 100 µM.

Consider `CN(C)c1ccc(/C=C(/SCc2ccccc2Cl)C(=O)c2ccc(Cl)cc2)cc1`, for which the concentration for 50% growth inhibition (GI50) in test [1] is 50 µM; in test [2] it was more than 100 µM. `O=C(O)c1cc(/C=C(/Sc2ccc(Br)cc2)C(=O)c2c(F)c(F)c(F)c(F)c2F)ccc1O`: the GI50 in test [1] and in test [2] was 25 µM throughout. For `O=C(/C(=C\c1ccc(Br)cc1)S(=O)(=O)c1ccc(Br)cc1)c1ccc(Br)cc1`, the GI50 in test [1] and in test [2] was 10 µM throughout. With `Cc1ccc(S/C(=C/c2ccc(Cl)cc2)C(=O)c2ccc(Cl)cc2)cc1`, the 50% growth inhibitory concentration (GI50) in test [1] was found to be 1 µM; in test [2] it was 10 µM.

As to `O=C(/C(=C\c1ccc([N+](=O)[O-])c(O)c1)SCc1ccc(Br)cc1)c1ccc([N+](=O)[O-])c(Cl)c1`, the 50% growth inhibitory concentration (GI50) in test [1] and in test [2] was 1 µM each time.

Consider `CCOc1cc(/C=C(\SCc2ccc(Cl)cc2Cl)C(=O)c2ccc(Cl)cc2)ccc1O`, for which the figures for the GI50 in test [1] and in test [2] were 1 µM and 10 µM, respectively. `O=C(/C(=C\c1ccc(Br)c([N+](=O)[O-])c1)S(=O)(=O)c1ccc(Br)cc1)c1ccc(Br)cc1`: the GI50 in test [1] and in test [2] was 10 µM each time. `O=C(/C(=C\c1ccccc1OCc1ccccc1)Sc1ccc(Br)cc1)c1ccc(Cl)cc1`: the GI50 in test [1] and in test [2] was 10 µM each time. For the molecule `O=C(/C(=C\c1ccc(I)cc1)Sc1ccc(Br)cc1)c1ccc(Br)cc1`, the GI50 in test [1] and in test [2] was 1 µM in each case. Consider `Cc1ccc(/C=C(\C(=O)c2ccc([N+](=O)[O-])cc2)S(=O)(=O)Cc2ccc(Cl)cc2)s1`, for which the results for the GI50 in test [1] and in test [2] were 10 µM and 25 µM, respectively.

As for `O=C(/C(=C\c1ccc(OC(F)(F)F)cc1)S(=O)(=O)c1ccc(Br)cc1)c1ccc(Br)cc1`, the GI50 in test [1] and in test [2] was 25 µM in each case. Regarding `Nc1c(Br)cc(Br)cc1/C=C(\C(=O)c1ccc(Br)cc1)S(=O)(=O)c1ccc(Br)cc1`, the GI50 in test [1] and in test [2] was 25 µM in each case. In the case of `CCOc1ccc(/C=C(\C(=O)c2ccc(Cl)cc2)S(=O)(=O)Cc2ccccc2Cl)cc1OC`, the values for the GI50 in test [1] and in test [2] were 1 µM and 10 µM, respectively. For `COc1ccc(/C=C(/SCc2ccc(F)cc2)C(=O)c2ccc(Br)cc2)cc1` the same measures were 1 µM and 50 µM. Consider `Cc1ccc(CS(=O)(=O)/C(=C/c2ccccc2OCc2ccccc2)C(=O)c2ccc(Cl)cc2)cc1`, for which the GI50 in test [1] and in test [2] was 1 µM throughout.

For `Cc1ccc(CS(=O)(=O)/C(=C/c2c[nH]c3ccc(Br)cc23)C(=O)c2ccc(Cl)cc2)cc1`, the GI50 in test [1] and in test [2] was 10 µM in each case. On to `COc1cc(OC)c(C=C(C(=O)c2ccc(Cl)cc2)[S+]([O-])Cc2ccccc2Cl)c(OC)c1` (centres undefined), for which the values for the GI50 in test [1] and in test [2] were 50 µM and 10 µM, respectively. For the molecule `CN1CCN(c2ccc(/C=C(/SCc3ccc(Br)cc3)C(=O)c3ccc(C(=O)O)cc3)cc2[N+](=O)[O-])CC1`, the values for the GI50 in test [1] and in test [2] were 1 µM and 10 µM, respectively. On to `Cc1cc(C)cc(/C=C(/SCc2ccc(F)cc2)C(=O)c2ccc(Br)cc2)c1`, for which the GI50 was 1 µM in test [1] and 10 µM in test [2]. For the molecule `O=C(/C(=C\c1ccc2ccccc2n1)SCc1ccc(F)cc1)c1ccc(Br)cc1`, the concentration for 50% growth inhibition (GI50) in test [1] and in test [2] was 25 µM throughout. Take `COc1ccccc1/C=C(/SCc1ccccc1F)C(=O)c1ccc(Cl)cc1`: the GI50 is 1 µM in test [1] and 10 µM in test [2].

Consider `O=C(/C(=C\c1ccc([N+](=O)[O-])c(O)c1)SCc1ccc(Br)cc1)c1ccc(Br)cc1`, for which the GI50 was determined as 1 µM in test [1] and 10 µM in test [2]. In the case of `COc1ccc(/C=C(\C(=O)c2ccc(Br)cc2)S(=O)(=O)c2ccc(Br)cc2)c(OC)c1`, the GI50 in test [1] and in test [2] was 8 µM each time.

With `Nc1c(Br)cc(Br)cc1/C=C(/Sc1ccc(Br)cc1)C(=O)c1ccc(Br)cc1`, the GI50 in test [1] and in test [2] was more than 100 µM in each case. Turning to `COc1cc(OC)c(/C=C(\C(=O)c2ccc(Br)cc2)S(=O)(=O)c2ccc(C)cc2)c(OC)c1`, the GI50 in test [1] and in test [2] was more than 100 µM in each case. Take `CCOc1ccc(/C=C(\C(=O)c2ccc(Cl)cc2)S(=O)(=O)Cc2ccc(C)cc2)cc1OC`: the GI50 in test [1] and in test [2] was 10 µM in each case. For the molecule `O=C(/C(=C\c1ccc(F)c([N+](=O)[O-])c1)SCc1ccc(Br)cc1)c1ccc(Cl)c([N+](=O)[O-])c1`, the GI50 in test [1] and in test [2] was more than 100 µM throughout. On to `Cc1ccc(S(=O)(=O)/C(=C/c2ccc(Br)cc2)C(=O)c2ccc(Br)cc2)cc1`, for which the 50% growth inhibitory concentration (GI50) is 4 µM in test [1] and 10 µM in test [2]. Taken in the same sequence, the figures for `O=C(/C(=C\c1ccc(Cl)cc1)SCc1ccc(Cl)cc1)c1ccccc1Cl` were 1 µM and 30 µM. Regarding `O=C(/C(=C\c1ccc(Br)cc1)SCc1ccc(F)cc1)c1ccc(Br)cc1`, the 50% growth inhibitory concentration (GI50) in test [1] was 1 µM; in test [2] it was 25 µM. Turning to `O=C(/C(=C\c1cc(Br)c(O)c(Br)c1)S(=O)(=O)Cc1ccc(Br)cc1)c1ccc(Br)cc1`, the GI50 in test [1] and in test [2] was 25 µM throughout. On to `Cc1ccc(S/C(=C/c2cc(C)cc(C)c2)C(=O)c2ccc(Cl)cc2)cc1`, for which the GI50 was determined as 25 µM in test [1] and 50 µM in test [2]. For `COc1cc(OC)c(/C=C(\C(=O)c2ccc([N+](=O)[O-])cc2)S(=O)(=O)Cc2ccc(Cl)cc2)c(OC)c1`, the GI50 in test [1] and in test [2] was 10 µM throughout. `Cc1ccc(S(=O)(=O)/C(=C/c2c(F)c(F)c(F)c(F)c2F)C(=O)c2ccc(Cl)cc2)cc1`: the GI50 in test [1] was 50 µM; in test [2], more than 100 µM.

Turning to `Cc1ccc(S/C(=C/c2ccc(F)cc2C(F)(F)F)C(=O)c2ccc(Br)cc2)cc1`, the GI50 in test [1] and in test [2] was 25 µM each time.

In turn, `O=C(/C(=C\c1ccc(F)c([N+](=O)[O-])c1)SCc1ccc(Br)cc1)c1ccc(C(F)(F)F)cc1` showed a GI50 in test [1] of 1 µM. With `COc1cccc(OC)c1/C=C(\C(=O)c1ccc(Br)cc1)S(=O)(=O)c1ccc(Br)cc1`, the GI50 in test [2] is 10 µM. Consider `O=C(/C(=C\c1ccc(F)cc1)Sc1ccc(Br)cc1)c1ccc(Br)cc1`, for which the concentration for 50% growth inhibition (GI50) in test [1] was found to be 1 µM. The molecule `COc1ccc(/C=C(/SCc2ccc(Cl)cc2)C(=O)c2ccc(Cl)cc2)cc1O` registered a GI50 in test [1] of 1 µM. Turning to `O=C(/C(=C\c1ccc(F)c([N+](=O)[O-])c1)Sc1ccc(Cl)cc1)c1ccc(Cl)cc1`, the GI50 in test [1] came out at 10 µM.

In general, GI50 refers to the concentration at which growth is held to half of that of the control. High values mean less potent growth inhibition, low ones more potent growth inhibition.
